Only some compounds are listed: those with a hit (about 2.3% of all), similar ones and a draw of the others.
Calb FLC = C. albicans growth inhibition with fluconazole, primary screen, CaCi-2 strain, Alamar Blue fluorescence; C. albicans CaCi-2 (fluconazole-resistant clinical isolate) + fluconazole, 48 h; growth inhibition, % (test concentration not listed); hit rate 0.57% among 300,000; AID 1979, 2009;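 active means growth inhibition above about 58% in most replicates, limit read from the data, passing the limit was not always enough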;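 further: all wells also contain fluconazole at 8 µg/ml as a sub-toxic cotreatment; 0% = median of DMSO wells and 100% = median of geldanamycin control wells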
ASAP1 GAP inh = inhibitors of human ASAP1 ArfGAP activity, primary screen, biochemical, fluorescence polarization. ASAP1-stimulated ARF1 GTP hydrolysis, GDP FP detection. inhibition, % at 16.5 µM. hit rate 0.19% among 360,000. AID 624377, 2012; in the data active means inhibition above about 25%;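 further: 0% = vehicle with enzyme and substrate and 100% = no enzyme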
HGIII-sPLA2 inh = human group III sPLA2 inhibitors, primary screen, biochemical, QFRET, BODIPY PC-A2 liposome substrate; hit rate 0.56% among 370,000; QFRET BODIPY PC-A2 liposome hydrolysis, fluorescence; inhibition, % at 12.2 µM; Group 3 secretory phospholipase A2 (Homo sapiens), Q9NZ20;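 active means inhibition above mean plus 3 SD of compounds lying within the high and low control bounds, cut at about 19% in these data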;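 further: 0% = median of test compound wells and 100% = no enzyme DMSO wells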
Target sequence (Q9NZ20 whole entry, looked up): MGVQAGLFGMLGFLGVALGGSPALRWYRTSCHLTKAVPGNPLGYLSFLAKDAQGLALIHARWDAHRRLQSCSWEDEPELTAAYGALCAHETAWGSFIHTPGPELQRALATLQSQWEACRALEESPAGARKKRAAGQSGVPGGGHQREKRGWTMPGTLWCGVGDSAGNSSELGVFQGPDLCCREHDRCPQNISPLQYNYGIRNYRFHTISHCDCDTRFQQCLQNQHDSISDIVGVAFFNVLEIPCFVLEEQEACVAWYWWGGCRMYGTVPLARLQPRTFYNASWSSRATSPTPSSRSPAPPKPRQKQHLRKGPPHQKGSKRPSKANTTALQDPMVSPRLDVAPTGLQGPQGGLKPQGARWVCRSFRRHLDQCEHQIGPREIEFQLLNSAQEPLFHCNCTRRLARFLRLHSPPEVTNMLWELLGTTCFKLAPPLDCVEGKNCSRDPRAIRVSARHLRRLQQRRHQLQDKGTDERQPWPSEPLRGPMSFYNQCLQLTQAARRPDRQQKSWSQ
SKKanGAS inh = S. pyogenes SKKanGAS growth inhibitors in kanamycin, primary screen, streptokinase expression inhibitor project, SKKanGAS strain, BacTiter-Glo luminescence. hit rate 1.3% among 300,000. 6 h. inhibition, % at 7.5 µM;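 active means mean replicate score, as percent of positive control median, at least 50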;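 further: strain carries kanamycin resistance gene driven by streptokinase promoter and grows in 40 µg/ml kanamycin; loss of luminescence reflects streptokinase promoter inhibition or plain growth inhibition; 0% = median of DMSO wells and 100% = positive control at its reference dose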
ARFGAP1 inhibitor = inhibitors of rat ARFGAP1 GAP activity, primary screen, biochemical, fluorescence polarization, GDP tracer. ADP-ribosylation factor GTPase-activating protein 1 (Rattus norvegicus), Q62848. hit rate 0.26% among 360,000. inhibition, % at 16.5 µM. Arfgap1-stimulated ARF1 GTP hydrolysis, GDP FP detection;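 active means inhibition above a per-plate limit, mean inhibition of low control wells plus 3 SD, cut at about 25% in these data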;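 further: 0% = DMSO wells with enzyme and 100% = wells lacking Arfgap1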
Target sequence (Q62848 1-136 limits assumed): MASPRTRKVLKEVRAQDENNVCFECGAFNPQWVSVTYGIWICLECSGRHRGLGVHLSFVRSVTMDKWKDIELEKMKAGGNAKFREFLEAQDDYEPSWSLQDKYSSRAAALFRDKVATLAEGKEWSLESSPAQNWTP
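Repeats: one replicate per compound; assay system: rat Arfgap1 catalytic domain, aa 1-136; times: enzyme reaction 120 min at 25 °C after 20 min preincubation; detection: FP of antibody-bound GDP Alexa 633 tracer, ex 620/em 688 nm; benchmarks: high control wells lacking Arfgap1, low control full reaction with DMSO; reagent: human ARF1(Δ1-17)-GTP substrate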
Active calls of the source: *.

Screening Brc1ccc(-c2ccc(CNCc3ccccn3)o2)cc1 returned Calb FLC 8, ASAP1 GAP inh -8, HGIII-sPLA2 inh 4, SKKanGAS inh 67* and ARFGAP1 inhibitor -11.
`CCn1c(=O)c(C(=O)NNC(=O)c2cccc(Cl)c2)c(O)c2ccccc21` gave Calb FLC 2, ASAP1 GAP inh -6, HGIII-sPLA2 inh 15, SKKanGAS inh 103* and ARFGAP1 inhibitor -4.
`CC(C)(C)c1cc(NCCCn2ccnc2)n2ncc(-c3ccc(Cl)cc3)c2n1` gave Calb FLC 10, ASAP1 GAP inh -4, HGIII-sPLA2 inh -18, SKKanGAS inh 106* and ARFGAP1 inhibitor 20.
Screening NC(=O)c1ncn([C@@H]2O[C@H](C(=O)N3CCCN(Cc4ccccc4F)CC3)[C@@H](O)[C@H]2O)n1 returned ASAP1 GAP inh -3, HGIII-sPLA2 inh -3 and ARFGAP1 inhibitor 10.
CCCC[C@H]1C2CC(OC(=O)Nc3cccc(C#N)c3)C(C2)[C@H]2CCCCN21 (some centres undefined) was read as HGIII-sPLA2 inh -1.
For Cn1c(=O)c(C(=O)NCCc2ccccc2)c(O)c2ccccc21 the results were Calb FLC 89*, ASAP1 GAP inh -17, HGIII-sPLA2 inh 16, SKKanGAS inh 26 and ARFGAP1 inhibitor 2.
CN(C)S(=O)(=O)c1cccc(C(=O)N/N=C\c2ccccc2[N+](=O)[O-])c1 was read as HGIII-sPLA2 inh 1.
CC(C)CNC(=O)OCc1cn(Cc2ccccc2)nn1 was read as HGIII-sPLA2 inh 2.
`NC[C@@H]1O[C@H](C23CC4CC(CC(C4)C2)C3)Cc2c1ccc(O)c2O` gave Calb FLC 101*, ASAP1 GAP inh -3, HGIII-sPLA2 inh -24, SKKanGAS inh -6 and ARFGAP1 inhibitor -10.
`O=C1C2=C(NC(=S)NC2c2ccc(Cl)cc2)NC(c2ccc(Cl)cc2)N1c1ccc(Cl)cc1` (centres undefined) gave Calb FLC 25, ASAP1 GAP inh 6, HGIII-sPLA2 inh 12, SKKanGAS inh 105* and ARFGAP1 inhibitor 4.
COc1ccc(C(=O)c2[nH]c(N)c(C(=O)NCCc3c[nH]c4ccccc34)c2-c2c(F)cccc2Cl)cc1 was read as ASAP1 GAP inh -5, HGIII-sPLA2 inh -56 and ARFGAP1 inhibitor 7.
O=C(CCCCl)NC1=NN(c2ccccc2)C(=O)C1 was read as ASAP1 GAP inh -7, HGIII-sPLA2 inh 5 and ARFGAP1 inhibitor 0.
`Cc1ccnc(NC(c2cccnc2)c2ccc3cccnc3c2O)c1` (centres undefined) gave Calb FLC 90*, ASAP1 GAP inh -1, HGIII-sPLA2 inh 16, SKKanGAS inh inconclusive and ARFGAP1 inhibitor -7.
`O=C1c2ccccc2C2=Nc3ccccc3SC(c3ccc(Cl)cc3)C12` (centres undefined) gave Calb FLC 7, ASAP1 GAP inh -7, HGIII-sPLA2 inh 14, SKKanGAS inh 78* and ARFGAP1 inhibitor 7.
Clc1ccc(C2C3=C(Nc4ncnn42)c2ccccc2CC3)cc1 (centres undefined) was read as Calb FLC 12 and SKKanGAS inh 70*.
Screening O=C1N/C(=N\N=C\c2cccs2)SC1Cc1ccc(Cl)c(Cl)c1 (centres undefined) returned Calb FLC -1, ASAP1 GAP inh 5, HGIII-sPLA2 inh 4, SKKanGAS inh 56* and ARFGAP1 inhibitor -2.
`COCCNC(=S)N1CCN(c2nc(-c3ccccc3)cs2)CC1` gave Calb FLC 6, ASAP1 GAP inh 6, HGIII-sPLA2 inh 13, SKKanGAS inh 12 and ARFGAP1 inhibitor 14.
For Cc1cc(C)cc([C@H]2C[C@]34CN(Cc5ccccc5)S(=O)(=O)[C@H]3C[C@H]2O4)c1 the results were ASAP1 GAP inh 7, HGIII-sPLA2 inh -2 and ARFGAP1 inhibitor -2.
`Cc1nc(Nc2nc(CSc3nc4ccccc4[nH]3)cc(=O)[nH]2)nc2ccccc12` gave Calb FLC 14, ASAP1 GAP inh 6, HGIII-sPLA2 inh -24, SKKanGAS inh 12 and ARFGAP1 inhibitor 24.
Screening CCn1c(NC(=O)C2CCCCC2)nc2ccccc21 returned Calb FLC 21, ASAP1 GAP inh 5, HGIII-sPLA2 inh 2, SKKanGAS inh 35 and ARFGAP1 inhibitor 2.
CC(C)Sc1nsc2nc(=O)c(/C=C3\C=Nc4ccccc43)c(N)n12 was read as Calb FLC 34, ASAP1 GAP inh 5, HGIII-sPLA2 inh -13, SKKanGAS inh 74* and ARFGAP1 inhibitor -3.
For CC(=O)Nc1nnc(S(=O)(=O)N2CCN(c3ccc([N+](=O)[O-])cc3Cl)CC2)s1 the results were Calb FLC 27, ASAP1 GAP inh -5, HGIII-sPLA2 inh 1, SKKanGAS inh 55* and ARFGAP1 inhibitor 2.
Cn1cc(C2(C)CCOc3ccccc32)c2ccccc21 (centres undefined) was read as HGIII-sPLA2 inh 1.
`O=C(Nc1nc(-c2ccccc2)cs1)c1cccnc1` gave Calb FLC 1, ASAP1 GAP inh -2, HGIII-sPLA2 inh -1, SKKanGAS inh 4 and ARFGAP1 inhibitor 0.
[O-][N+]1=c2ccc(Nc3ccccc3)cc2=NC12CCCCC2 was read as Calb FLC 108*, ASAP1 GAP inh -4, HGIII-sPLA2 inh 12, SKKanGAS inh 8 and ARFGAP1 inhibitor -3.
`O=C(COc1ccc(Cl)cc1)NC1=NN(c2ccccc2)C(=O)C1` gave Calb FLC 17, ASAP1 GAP inh -4, HGIII-sPLA2 inh -5, SKKanGAS inh 62* and ARFGAP1 inhibitor -8.
Screening CCOc1ccc(-n2c(COc3ccccc3)nnc2SCc2nc3ccccc3[nH]2)cc1 returned HGIII-sPLA2 inh -21.
Screening N#CCC[C@H]1CC[C@]2(CCCN(c3ccccc3)C2)O1 returned HGIII-sPLA2 inh 0.
For CN(C)S(=O)(=O)c1ccc(C(=O)Oc2coc(CSc3ncccn3)cc2=O)cc1 the results were ASAP1 GAP inh 9, HGIII-sPLA2 inh 0 and ARFGAP1 inhibitor 0.
For COc1ccc(OCC(=O)NNC(=O)c2cccs2)cc1 the results were Calb FLC -6, ASAP1 GAP inh -1, HGIII-sPLA2 inh -2, SKKanGAS inh -3 and ARFGAP1 inhibitor 7.
CN1c2ccsc2/C(=N/NC(=O)c2c(F)cccc2F)CS1(=O)=O was read as Calb FLC 7, ASAP1 GAP inh 17, HGIII-sPLA2 inh 2, SKKanGAS inh 6 and ARFGAP1 inhibitor 4.

Screens from PubChem.
